# Screening results from PubChem.
# Tb MetRS inh – Trypanosoma brucei MetRS inhibition. inhibition, % at 11.9 µM. purified T. brucei MetRS, ATP depletion, Kinase-Glo luminescence. AID 624268. 360,000 compounds, 0.4% hits;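 active means inhibition above a per-plate cutoff of the control wells' mean inhibition plus 3 SD, cut at about 5.5% in these data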;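 further: 0% = DMSO wells median and 100% = median of wells with control inhibitor compound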
#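 System: purified T. brucei MetRS enzyme / Detection: Kinase-Glo luciferase luminescence reporting remaining unconsumed ATP / Medium: HEPES buffer with MgCl2, KCl, DTT, spermine, BSA, pyrophosphatase / Replication: singlicate, one well per compound / Evaluation: percent inhibition relative to median high and low control wells / Schedule: 2 h aminoacylation at 25 °C after 15 min preincubation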
# PLCb3 inh – inhibitors of human phospholipase C beta3 | Purified PLC-beta3, fluorogenic substrate, fluorescence | inhibition, % at 12.2 µM | 370,000 compounds, 0.18% hits | AID 720704; in the data active means inhibition above about 11%;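 further: 0% = median of compound wells on plate and 100% = full blocker control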
# PLC-gamma1 inh – blocks human PLC-gamma1 enzyme activity | P19174 | purified PLC-gamma1, fluorogenic substrate, fluorescence | inhibition, % at 12.2 µM | 370,000 compounds, 0.84% hits | AID 720700
# sPLA2-III inh – Inhibits HGIII-sPLA2 liposome hydrolysis, primary screen; 370,000 compounds, 0.56% hits; inhibition, % at 12.2 µM; QFRET BODIPY PC-A2 liposome hydrolysis, fluorescence; Q9NZ20;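 active means inhibition above mean plus 3 SD of compounds lying within the high and low control bounds, cut at about 19% in these data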;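 further: 0% = median of test compound wells and 100% = no enzyme DMSO wells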
# DAGLB inh – diacylglycerol lipase beta (human) inhibition; Q8NCG7; HEK293T DAGLB membrane lysate, EnzChek fluorogenic substrate; inhibition, % at 5.17 µM; 340,000 compounds, 0.059% hits; in the data active means inhibition above about 34%;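 further: 0% = enzyme with vehicle and 100% = wells lacking enzyme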
# Target sequence (Q8NCG7 whole entry, looked up): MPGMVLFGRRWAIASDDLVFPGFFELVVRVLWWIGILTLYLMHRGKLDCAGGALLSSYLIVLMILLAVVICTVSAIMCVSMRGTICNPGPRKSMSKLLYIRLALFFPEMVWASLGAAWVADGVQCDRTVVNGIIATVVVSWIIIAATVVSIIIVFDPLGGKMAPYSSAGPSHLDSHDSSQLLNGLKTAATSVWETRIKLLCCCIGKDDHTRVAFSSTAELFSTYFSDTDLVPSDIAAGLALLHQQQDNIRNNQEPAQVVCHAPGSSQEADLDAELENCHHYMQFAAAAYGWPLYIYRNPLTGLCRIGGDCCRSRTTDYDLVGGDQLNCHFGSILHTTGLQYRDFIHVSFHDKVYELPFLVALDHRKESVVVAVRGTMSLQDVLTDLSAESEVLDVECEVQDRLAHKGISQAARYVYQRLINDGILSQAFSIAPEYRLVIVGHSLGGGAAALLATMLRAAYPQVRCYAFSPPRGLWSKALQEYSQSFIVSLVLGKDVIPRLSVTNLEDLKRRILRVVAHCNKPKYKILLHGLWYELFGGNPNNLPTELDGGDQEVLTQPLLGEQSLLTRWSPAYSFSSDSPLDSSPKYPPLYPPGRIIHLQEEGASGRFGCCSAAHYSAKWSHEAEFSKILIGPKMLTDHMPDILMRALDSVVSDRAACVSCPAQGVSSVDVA
# PLCg1 ctr – counter-screen for PLC-beta3 inhibitors: inhibitors of human PLC-gamma1 | AID 743258 | inhibition, % at 12.3 µM | purified PLC-gamma1, fluorogenic substrate, fluorescence | shares compounds with PLC-gamma1 inh | 3,300 compounds, 3.1% hits
# PLCb3 confirm – human PLC-beta3 inhibition, confirmation. shares compounds with PLC-gamma1 inh. purified PLC-beta3, fluorogenic substrate fluorescence. inhibition, % at 12.3 µM. 3,300 compounds, 1% hits. AID 743261; in the data active means inhibition above about 11%
# An asterisk follows results filed as active; x = no result given. Most compounds without a hit are left out; they make up all but 1.9% or so of the library. Unless noted, no stated cut-off is given here; in the data, active means inhibition above about 9.5%; inactive means the rest.
SMILES,Tb MetRS inh,PLCb3 inh,PLC-gamma1 inh,sPLA2-III inh,DAGLB inh,PLCg1 ctr,PLCb3 confirm
COc1ccc(S(=O)(=O)N2CCOCC2)cc1OC,0,1,0,4,0,x,x
O=C(NC1CCCCC1)C(c1ccncc1)N(Cc1ccc2c(c1)OCO2)C(=O)c1cnsn1 (stereo not given),0,11*,6,3,2,-6,-3
Nc1ccc(C(CC(=O)O)n2cccc2)cc1 (stereo not given),0,14*,26*,-9,-2,-4,-3
O=C(NCCc1ccccc1Cl)[C@@H]1CCCN1C(=O)[C@@H](NC(=O)N1CCOCC1)c1ccccc1,x,-2,0,11,x,x,x
CCOC(=O)c1c(C)[nH]c(C(=O)COC(=O)/C=C/c2cccc(OC)c2OC)c1C,0,0,-3,18,0,x,x
Cc1noc(C)c1C(=O)N1CCC(n2nnc3ncccc32)CC1,x,-1,1,1,x,x,x
CC(C)NC(=O)C1(C)CCCN1Cc1csc2ccccc12 (stereo not given),0,0,3,-5,x,x,x
Brc1ccc2nc(-c3ccc(CN4CCC5(CC4)CNc4ccccc45)cc3)c(-c3ccccc3)nc2c1,x,-7,-4,18,x,x,x
CCOC(=O)c1c2c(n(Cc3ccccc3)c1C)C(=O)C(=O)c1ccccc1-2,2,4,17*,9,18,36*,11*
COc1ccccc1C(=O)N1CCN(C(=O)[C@@H](Cc2ccccc2)NC(=O)[C@H]2O[C@@H](n3ccc(=O)[nH]c3=O)[C@H](O)[C@@H]2O)CC1,x,9,9,7,x,x,x
CN(Cc1ccco1)C(=O)c1cccc2c1C(=O)N(Cc1cccnc1)C2,x,-1,2,3,x,x,x
O=C(C(=O)N1CCC(CNS(=O)(=O)c2ccc(F)c(F)c2)CC1)c1cc2ccccc2o1,x,-3,-3,-23,x,x,x
CC(C)(C)N1C(=O)[C@H]2[C@@H](c3ccc(Br)cc3)N3C(=O)N(c4cccc(Cl)c4)C(=O)[C@@]3(Cc3ccccc3)[C@H]2C1=O,0,2,10*,0,-11,-2,1
CC(C)=CCN1CCN(Cc2cc(CC(C)C)n[nH]2)CC1CCO (stereo not given),0,0,9.6*,9,0,-1,0
CCOC(=O)c1c(C)[nH]c(C)c1C(=O)CN1C(=O)NC2(CCCCCC2)C1=O,0,1,-1,4,-2,x,x
COc1ccc(N2CCCN(CC(=O)Nc3ccc(Cl)cc3)CC2)cc1,x,-3,-1,14,x,x,x
COc1cc2c(c(OC)c1OC)-c1ccc(OC)c(=O)cc1C(NC(C)=O)CC2 (stereo not given),-1,6,10*,3,-1,-3,-3
CCCCNC(=O)NC(C(=O)OC)C12CC3CC(CC(C3)C1)C2 (stereo not given),0,4,13*,7,-2,-2,3
CCOC(=O)CC1(CCc2ccccc2)Oc2ccccc2N1S(=O)(=O)c1ccc(C)cc1 (stereo not given),-1,5,12*,10,x,-2,0
O=C(Nc1ccccc1N1CCOCC1)c1ccc(S(=O)(=O)NCc2ccco2)cc1,0,-2,3,3,0,x,x
Cc1ccccc1NC1=C/C(=N\S(=O)(=O)c2ccc(C(=O)O)cc2)c2ccccc2C1=O,9.7*,9,25*,-4,15,20*,4
C/C(=N\Nc1ccc(F)cc1F)c1ccccc1O,0,2,12*,10,-6,-6,-5
COC(=O)CSc1nnc2n(-c3ccc(OC)cc3)c(=O)c3c4c(sc3n12)CCCCC4,0,1,10*,-6,5,-3,-1
Cc1ccc2nsnc2c1S(=O)(=O)N1CCN(CCc2ccccc2)CC1,-1,6,14*,-4,-2,-1,-1
CCOC(=O)c1nncc(-c2ccccc2)n1,0,11*,4,1,0,-6,-2
SMILES,Tb MetRS inh,PLCb3 inh,PLC-gamma1 inh,sPLA2-III inh,DAGLB inh,PLCg1 ctr,PLCb3 confirm
O=[N+]([O-])c1cc2ccccc2c(O)c1O,0,-16,4,-23,14,x,x
CC(C)C[C@H]1COc2cc(N3CCOCC3)ccc2S(=O)(=O)N1,x,-4,-4,8,x,x,x
CCOc1cc(CN2CCN(c3cccc(C(F)(F)F)c3)CC2)ccc1O,0,6,9.7*,-9,-5,-2,3
c1coc(-c2nc3c4ccccc4ccn3c2Cc2ccsc2)c1,x,-60,-38,-4,x,x,x
CC1CCN(c2ccc(C(=O)O)cc2NS(=O)(=O)c2ccccc2[N+](=O)[O-])CC1,x,2,3,-13,x,x,x
O=C(NC1CCCC1)C(c1ccccc1)N(C(=O)c1csnn1)c1ccccc1F (stereo not given),0,6,9.9*,1,1,2,-3
CCc1ccccc1NC(=O)CN1CCN(C(=O)CCC(=O)N2CCC(c3ccccc3)=N2)CC1,0,-1,13*,-7,-1,-3,-4
COc1ccc(C(=O)NC(=S)NNC(=O)COc2ccccc2)cc1,0,-2,7,7,3,x,x
CCOC(CNC(=O)Cn1nc(C)c2ccccc21)OCC,-1,1,9.9*,1,-1,-2,2
O=C1CC(CC(=O)N/N=C/c2ccccc2[N+](=O)[O-])=NN1,4,-1,13*,-4,5,-5,-1
CCOC(=O)c1oc2ccccc2c1COC(=O)C(C)NC(=O)c1ccco1 (stereo not given),1,1,10*,-7,1,2,5
CC(C)(C)c1ccc(S(=O)(=O)NCC2CCN(C(=O)C(=O)c3cccs3)CC2)cc1,x,0,-1,-30,x,x,x
O=C(NC1CCCC1)C(c1ccncc1)N(C(=O)c1csnn1)c1ccccc1 (stereo not given),0,-12,0,10,-2,x,x
CS(=O)(=O)n1nc(OC(=O)c2cccs2)cc1N,0,10,12*,12,1,-5,2
CC1=C(C(=O)Nc2ccccn2)C(c2ccc(Br)cc2)NC(=S)N1 (stereo not given),0,5,15*,13,0,-2,-2
CCN(CC)C(=O)C[n+]1cccc(C(N)=O)c1,0,10,9.6*,1,1,-3,-1
CC(=O)Nc1c([N+](=O)[O-])cc2[nH]c(=O)[nH]c2c1[N+](=O)[O-],-1,12*,12*,9,-2,-7,0
Cc1cc(Cl)ccc1NC(=O)CCC(=O)N/N=C/c1cc([N+](=O)[O-])ccc1O,0,-1,-1,4,6,x,x
O=C(CN1CCN(c2ccccc2)CC1)NC(=O)NCc1ccco1,1,1,11*,1,0,-6,-4
COc1ccc([C@H]2CC(=O)C=C(/C=C/c3ccccc3)C2)cc1OC,0,16*,11*,-9,-4,-3,-3
CCN1CCCC1CNC(=O)CCc1nc(-c2ccc(C)cc2)no1 (stereo not given),-1,1,10*,4,1,4,-3
COc1ccc(OCC(=O)NCCC2=CCCCC2)c([N+](=O)[O-])c1,0,4,10*,-4,-4,0,-6
